Laboratory results: ChEMBL document CHEMBL1134615, “Structure-based design and synthesis of potent matrix metalloproteinase inhibitors derived from a 6H-1,3,4-thiadiazine scaffold” (J Med Chem, 2001)
Each block holds one compound with its values, some of them ahead of it.

Experiments:
[1] = target: Neutrophil collagenase (Homo sapiens, UniProt P22894); experiment: Inhibitory activity against matrix metalloprotease-8
[2] = target: 72 kDa type IV collagenase (Homo sapiens, UniProt P08253)
[3] = target: Collagenase 3 (Homo sapiens, UniProt P45452); experiment: In Vitro inhibitory activity against the catalytic domain of the matrix metalloprotease-13
[4] = target: Matrix metalloproteinase-9 (Homo sapiens, UniProt P14780); experiment: In vitro inhibition of human matrix metalloprotease-9
Method in brief: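 Full-length PMNL pro-gelatinase from human plasma buffy coat, activated with trypsin for 10 min at 37 °C, then trypsin inactivated with TKI. […] Buffer 50 mM HEPES pH 7.0, 10 mM CaCl2, 0.02% PEG 8000, 2% DMSO, 25 °C. Inhibitor 0.005-15 µM, 30 min preincubation, triplicate. Ki from logistic IC50 by the Horovitz-Levitski method.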

[5] = target: Macrophage metalloelastase (Homo sapiens, UniProt P39900); experiment: In Vitro inhibitory activity against the catalytic domain of the matrix metalloprotease-12
Method in brief: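 Human MMP-12 catalytic domain, expressed in E. coli as inclusion bodies, renatured and affinity-purified. FRET assay in 50 mM HEPES/NaOH pH 7.0, 10 mM CaCl2, 0.02% PEG 8000, 2% DMSO, 25 °C. […] Inhibitor at 0.005-15 µM, 30 min preincubation, ex 330/em 405 nm, triplicate. Four-parameter logistic IC50, then Ki by the Horovitz-Levitski method.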

[6] = target: T1, Matrix metalloproteinase-14 (Homo sapiens, UniProt P50281); experiment: In vitro inhibitory activity against the catalytic domain of human matrix metalloprotease-14
Method in brief: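 E. coli-expressed human MMP-14 catalytic domain, activated by autocatalysis, at 0.3-5 nM. Assay buffer 50 mM HEPES pH 7.0, 10 mM CaCl2, 0.02% PEG 8000, 2% DMSO, 25 °C. […] Fluorescence ex 330/em 405 nm, triplicate. Ki derived from four-parameter logistic IC50 (Horovitz-Levitski).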

[7] = target: T1, Matrix metalloproteinase-14; experiment: In vitro inhibitory activity against the ectodomain of the human matrix metalloprotease-14
Method in brief: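 Ectodomain of human MMP-14 (ΔTM) expressed in Pichia pastoris. […] Buffer 50 mM HEPES pH 7.0, 10 mM CaCl2, 0.02% PEG 8000, 2% DMSO, 25 °C. Inhibitor 0.005-15 µM, 30 min preincubation, ex 330/em 405 nm, triplicate. Ki from logistic-fit IC50 by the Horovitz-Levitski method.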

[8] = target: T2, Interstitial collagenase (Homo sapiens, UniProt P03956); experiment: In vitro inhibitory activity against full-length human matrix metalloprotease-1
T2 sequence (P03956 whole entry): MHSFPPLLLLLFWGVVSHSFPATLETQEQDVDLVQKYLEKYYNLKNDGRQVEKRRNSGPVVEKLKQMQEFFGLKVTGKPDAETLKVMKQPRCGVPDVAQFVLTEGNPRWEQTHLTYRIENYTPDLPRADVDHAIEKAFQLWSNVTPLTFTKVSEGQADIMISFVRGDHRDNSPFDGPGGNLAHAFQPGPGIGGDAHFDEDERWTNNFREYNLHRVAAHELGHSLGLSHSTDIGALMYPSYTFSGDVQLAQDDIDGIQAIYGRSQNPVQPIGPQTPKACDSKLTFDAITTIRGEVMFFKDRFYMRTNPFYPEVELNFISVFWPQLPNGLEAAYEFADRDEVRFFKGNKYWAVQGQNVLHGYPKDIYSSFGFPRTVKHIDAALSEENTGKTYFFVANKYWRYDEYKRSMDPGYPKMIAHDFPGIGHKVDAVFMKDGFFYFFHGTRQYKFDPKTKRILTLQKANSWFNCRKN

[9] = target: T1, Matrix metalloproteinase-14; experiment: Inhibition of matrix metalloprotease-14

Sequence of 72 kDa type IV collagenase (P08253 whole entry, the tested form may be a part): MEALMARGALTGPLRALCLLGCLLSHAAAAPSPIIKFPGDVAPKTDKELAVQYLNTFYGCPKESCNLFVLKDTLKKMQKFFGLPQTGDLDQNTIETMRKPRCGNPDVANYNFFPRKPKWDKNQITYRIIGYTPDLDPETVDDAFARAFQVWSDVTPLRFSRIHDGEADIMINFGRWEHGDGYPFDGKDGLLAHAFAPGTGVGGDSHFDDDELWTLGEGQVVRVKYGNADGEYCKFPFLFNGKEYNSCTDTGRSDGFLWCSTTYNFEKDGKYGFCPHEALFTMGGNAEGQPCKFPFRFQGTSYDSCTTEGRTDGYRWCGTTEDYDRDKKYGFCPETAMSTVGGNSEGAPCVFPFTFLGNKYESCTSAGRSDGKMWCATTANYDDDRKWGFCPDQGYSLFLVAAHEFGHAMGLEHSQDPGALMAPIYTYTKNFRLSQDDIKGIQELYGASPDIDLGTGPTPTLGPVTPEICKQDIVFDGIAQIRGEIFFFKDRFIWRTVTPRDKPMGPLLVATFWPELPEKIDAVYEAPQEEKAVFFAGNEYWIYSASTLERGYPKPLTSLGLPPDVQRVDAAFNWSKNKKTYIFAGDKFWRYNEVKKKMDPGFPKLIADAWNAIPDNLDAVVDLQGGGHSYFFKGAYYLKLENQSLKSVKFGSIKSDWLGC
Sequence of Neutrophil collagenase (P22894 whole entry): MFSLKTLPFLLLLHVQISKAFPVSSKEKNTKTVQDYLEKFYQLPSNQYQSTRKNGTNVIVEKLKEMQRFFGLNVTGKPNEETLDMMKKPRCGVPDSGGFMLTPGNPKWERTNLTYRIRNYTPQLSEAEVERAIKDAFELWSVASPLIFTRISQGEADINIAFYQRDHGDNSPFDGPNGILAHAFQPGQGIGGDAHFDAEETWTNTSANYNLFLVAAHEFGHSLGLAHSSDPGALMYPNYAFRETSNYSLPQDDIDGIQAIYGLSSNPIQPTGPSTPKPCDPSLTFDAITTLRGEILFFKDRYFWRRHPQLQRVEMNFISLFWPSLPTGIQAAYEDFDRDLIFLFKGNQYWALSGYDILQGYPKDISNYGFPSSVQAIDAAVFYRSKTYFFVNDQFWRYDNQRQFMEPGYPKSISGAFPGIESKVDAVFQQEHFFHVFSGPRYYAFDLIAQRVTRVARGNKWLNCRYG
Sequence of Macrophage metalloelastase (P39900 whole entry, the tested form may be a part): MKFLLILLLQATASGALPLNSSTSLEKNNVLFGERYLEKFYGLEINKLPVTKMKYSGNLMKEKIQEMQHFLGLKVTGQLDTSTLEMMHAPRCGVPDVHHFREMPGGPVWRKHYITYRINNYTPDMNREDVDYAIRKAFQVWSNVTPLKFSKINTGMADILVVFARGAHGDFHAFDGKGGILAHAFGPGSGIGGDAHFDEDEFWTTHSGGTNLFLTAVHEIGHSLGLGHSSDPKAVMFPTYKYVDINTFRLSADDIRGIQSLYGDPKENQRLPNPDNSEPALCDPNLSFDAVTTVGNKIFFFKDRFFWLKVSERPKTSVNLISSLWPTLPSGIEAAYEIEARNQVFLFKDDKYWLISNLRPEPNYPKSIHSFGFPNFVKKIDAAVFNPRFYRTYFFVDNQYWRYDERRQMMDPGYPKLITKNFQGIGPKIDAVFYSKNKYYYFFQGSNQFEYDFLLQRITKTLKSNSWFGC
Sequence of Matrix metalloproteinase-9 (P14780 whole entry): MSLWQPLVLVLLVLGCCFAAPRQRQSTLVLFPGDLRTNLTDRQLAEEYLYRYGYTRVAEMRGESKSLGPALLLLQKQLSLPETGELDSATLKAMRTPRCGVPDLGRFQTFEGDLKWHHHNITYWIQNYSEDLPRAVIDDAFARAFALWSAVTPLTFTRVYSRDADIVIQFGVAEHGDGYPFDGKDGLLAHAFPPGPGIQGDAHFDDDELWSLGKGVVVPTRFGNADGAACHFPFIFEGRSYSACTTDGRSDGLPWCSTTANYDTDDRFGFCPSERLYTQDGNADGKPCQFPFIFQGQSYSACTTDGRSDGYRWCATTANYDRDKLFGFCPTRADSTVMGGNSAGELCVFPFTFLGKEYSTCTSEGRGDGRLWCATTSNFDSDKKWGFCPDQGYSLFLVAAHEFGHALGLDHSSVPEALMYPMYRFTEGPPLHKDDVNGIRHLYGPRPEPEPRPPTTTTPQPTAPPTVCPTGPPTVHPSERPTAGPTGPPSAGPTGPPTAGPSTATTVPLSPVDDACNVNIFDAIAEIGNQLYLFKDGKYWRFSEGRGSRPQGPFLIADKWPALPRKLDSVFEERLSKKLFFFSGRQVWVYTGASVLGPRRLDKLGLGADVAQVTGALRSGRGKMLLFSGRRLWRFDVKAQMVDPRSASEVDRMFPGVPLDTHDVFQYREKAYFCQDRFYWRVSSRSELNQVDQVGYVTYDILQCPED

Ki [1]: > 15000 nM
Ki [2]: > 15000 nM
Ki [3]: > 15000 nM
Ki [4]: > 15000 nM
Ki [5]: 410 nM
Ki [6]: 3070 nM
Compound: C[C@H](NS(=O)(=O)c1ccccc1)C(=O)NC1=NN=C(C23CC4CC(CC(C4)C2)C3)CS1

Compound: Cc1ccc(C2=NN=C(NC(=O)[C@@H](C)NS(=O)(=O)c3ccccc3)SC2)cc1
Ki [1]: 220 nM
Ki [2]: 440 nM
Ki [3]: 320 nM
Ki [7]: 150 nM
Ki [4]: 210 nM
Ki [8]: 460 nM
Ki [5]: 90 nM
Ki [6]: 290 nM

Compound: C[C@@H](NS(=O)(=O)c1ccccc1)C(=O)NC1=NN=C(c2ccc(Cl)cc2)CS1
Ki [1]: 150 nM
Ki [2]: 500 nM
Ki [3]: 140 nM
Ki [7]: 210 nM
Ki [4]: 80 nM
Ki [9]: 50 nM
Ki [8]: 210 nM
Ki [5]: 320 nM

Compound: C[C@H](NS(=O)(=O)c1ccccc1)C(=O)NC1=NN=C(c2ccc(F)cc2)CS1
Ki [2]: 450 nM
Ki [3]: 650 nM
Ki [4]: 160 nM
Ki [8]: 440 nM
Ki [5]: 280 nM
Ki [6]: 440 nM

Compound: CC(C)[C@H](NS(=O)(=O)c1ccccc1)C(=O)NC1=NN=C(c2ccc(Cl)cc2)CS1
Ki [1]: 780 nM
Ki [2]: 880 nM
Ki [3]: > 15000 nM
Ki [4]: 200 nM
Ki [5]: 380 nM
Ki [6]: 740 nM

Compound: Cc1ccc(C2=NN=C(NC(=O)[C@H](C)NS(=O)(=O)c3ccccc3)SC2)cc1
Ki [1]: 300 nM
Ki [2]: 410 nM
Ki [3]: 620 nM
Ki [4]: 160 nM
Ki [5]: 110 nM
Ki [6]: 380 nM

Compound: C[C@H](NS(=O)(=O)c1ccccc1)C(=O)NC1=NN=C(c2ccc(C(F)(F)F)cc2)CS1
Ki [1]: 260 nM
Ki [3]: 570 nM
Ki [7]: 390 nM
Ki [4]: 240 nM
Ki [8]: 430 nM
Ki [5]: 300 nM
Ki [6]: 580 nM

Ki [1]: 480 nM
Ki [2]: 80 nM
Ki [3]: 180 nM
Ki [7]: 110 nM
Ki [4]: 90 nM
Ki [8]: 300 nM
Ki [5]: 200 nM
Ki [6]: 150 nM
Compound: CC(C)(NS(=O)(=O)c1ccccc1)C(=O)NC1=NN=C(c2ccc(Cl)cc2)CS1

Ki [1]: 60 nM
Ki [2]: 550 nM
Ki [3]: 3810 nM
Ki [4]: 800 nM
Ki [5]: 360 nM
Ki [6]: 250 nM
Compound: C[C@H](NS(=O)(=O)c1cccs1)C(=O)NC1=NN=C(c2ccc(Cl)cc2)CS1

Compound: C[C@H](NS(=O)(=O)c1ccccc1)C(=O)NC1=NN=C(c2ccc(Br)cc2)CS1
Ki [1]: 110 nM
Ki [2]: 270 nM
Ki [3]: 370 nM
Ki [4]: 160 nM
Ki [9]: 340 nM
Ki [5]: 440 nM

Compound: C[C@@H](NS(=O)(=O)c1ccccc1)C(=O)NC1=NN=C(c2ccc(Br)cc2)CS1
Ki [1]: 210 nM
Ki [2]: 150 nM
Ki [3]: 130 nM
Ki [7]: 180 nM
Ki [4]: 40 nM
Ki [9]: 200 nM
Ki [8]: 420 nM
Ki [5]: 340 nM

Compound: C[C@H](NS(=O)(=O)Cc1ccccc1)C(=O)NC1=NN=C(c2ccc(Cl)cc2)CS1
Ki [1]: 200 nM
Ki [2]: 90 nM
Ki [3]: 120 nM
Ki [7]: 180 nM
Ki [4]: 40 nM
Ki [8]: 360 nM
Ki [5]: 480 nM
Ki [6]: 190 nM

Compound: C[C@H](NS(=O)(=O)c1ccccc1)C(=O)NC1=NN=C(c2ccc(Cl)cc2)CS1
Ki [1]: 730 nM
Ki [2]: 140 nM
Ki [3]: 180 nM
Ki [7]: 210 nM
Ki [4]: 60 nM
Ki [8]: 650 nM
Ki [5]: 520 nM
Ki [6]: 100 nM

Compound: C[C@@H](NS(=O)(=O)c1ccccc1)C(=O)NC1=NN=C(c2ccc(C#N)cc2)CS1
Ki [1]: 230 nM
Ki [2]: 210 nM
Ki [3]: 210 nM
Ki [7]: 400 nM
Ki [4]: 80 nM
Ki [9]: 240 nM
Ki [8]: 400 nM
Ki [5]: 360 nM

Ki [1]: 180 nM
Ki [2]: 1870 nM
Ki [3]: 470 nM
Ki [7]: 200 nM
Ki [4]: 170 nM
Ki [8]: 450 nM
Ki [5]: 240 nM
Ki [6]: 320 nM
Compound: C[C@H](NS(=O)(=O)c1ccccc1)C(=O)NC1=NN=C(c2ccc(Cl)s2)CS1

Compound: C[C@H](NS(=O)(=O)c1ccccc1)C(=O)NC1=NN=C(c2ccc([N+](=O)[O-])cc2)CS1
Ki [1]: 170 nM
Ki [2]: 300 nM
Ki [3]: 260 nM
Ki [4]: 130 nM
Ki [8]: 260 nM
Ki [5]: 280 nM
Ki [6]: 290 nM

Compound: C[C@@H](NS(=O)(=O)c1ccccc1)C(=O)NC1=NN=C(c2ccc(F)cc2)CS1
Ki [2]: 340 nM
Ki [3]: 300 nM
Ki [7]: 330 nM
Ki [4]: 50 nM
Ki [8]: 630 nM
Ki [5]: 350 nM
Ki [6]: 390 nM

Compound: COc1ccc(C2=NN=C(NC(=O)[C@H](C)NS(=O)(=O)c3ccccc3)SC2)cc1
Ki [1]: 180 nM
Ki [3]: 1330 nM
Ki [4]: 320 nM
Ki [8]: 580 nM
Ki [5]: 340 nM
Ki [6]: 590 nM

Compound: C[C@H](NS(=O)(=O)c1ccccc1)C(=O)NC1=NN=C(c2ccc(C#N)cc2)CS1
Ki [1]: 220 nM
Ki [2]: 240 nM
Ki [3]: 250 nM
Ki [7]: 400 nM
Ki [4]: 80 nM
Ki [9]: 240 nM
Ki [8]: 390 nM
Ki [5]: 370 nM

Compound: CC(C)[C@@H](NS(=O)(=O)c1ccccc1)C(=O)NC1=NN=C(c2ccc(Cl)cc2)CS1
Ki [1]: 4370 nM
Ki [2]: 850 nM
Ki [3]: > 15000 nM
Ki [7]: 330 nM
Ki [4]: > 15000 nM
Ki [8]: 550 nM
Ki [5]: 350 nM
Ki [6]: 590 nM
